We go through 31 compounds from ChEMBL document CHEMBL1121372, “Synthesis and antihypertensive activity of 5-amino-2-pyridinecarboxylic acid derivatives” (1980).

Test [1] has as its system Rattus norvegicus. Description: Antihypertensive effect in spontaneously hypertensive rat (SHR), expressed as fall in blood pressure (BP) at 50 mg/kg dose given orally. As to conditions: route oral. The test is classed as functional. The gist of the method:
(§1)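 Male SHR, about 16 weeks old, with systolic pressure above 150 mmHg, held in restraint cages. Tail-cuff occlusion was raised to 250 mmHg and then lowered, after 1 h acclimation and at least 3 baseline readings. Dosing was by daily gavage in 3% cornstarch/5% PEG-400/Tween 80 for 2 or 4 days, with 4–6 rats per drug. Readings at 1, 2, 3 and 24 h; peak fall reported.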

Test [2] has as its system Rattus norvegicus. Description: The compound was tested for antihypertensive effect in spontaneously hypertensive rat (SHR), expressed as fall in blood pressure (BP) at 100 mg/kg dose given orally. The test is classed as functional. Particulars: route oral. The gist of the method:
as §1

For test [3], the system named is Rattus norvegicus. Description: The compound was tested for antihypertensive effect in spontaneously hypertensive rat (SHR), expressed as fall in blood pressure (BP) at 50 mg/kg dose given orally; Inactive. The test is classed as functional, organism-based. Also on record: dose 50 mg/kg. The gist of the method: as §1
Test [4] concerns Rattus norvegicus. Description: The compound was tested for antihypertensive effect in spontaneously hypertensive rat (SHR), expressed as fall in blood pressure (BP) at 50 mg/kg dose given per orally. The test is classed as functional. As to conditions: route oral. The gist of the method:
as §1

Test [5] deals with Rattus norvegicus. The experiment in a line: The compound was tested for antihypertensive effect in spontaneously hypertensive rat (SHR), expressed as fall in blood pressure (BP) at 100 mg/kg dose given orally; Inactive. Also on record: dose 100 mg/kg. The test is classed as functional, organism-based. In outline: as §1
Test [6] deals with Rattus norvegicus. The experiment in a line: The compound was tested for antihypertensive effect in spontaneously hypertensive rat (SHR), expressed as fall in blood pressure (BP) at 25 mg/kg dose given orally. The test is classed as functional. As to conditions: route oral. The gist of the method: as §1
Test [7] concerns Canis familiaris. The experiment in a line: Antihypertensive activity in unanesthetized renal hypertensive dogs measured as mean Blood Pressure at 100 mg per kg dose after peroral administration on day1. Further details: unit not given beside the values. The test is classed as functional, Canis lupus familiaris. As to conditions: route oral. The gist of the method:
(§2)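 Renal hypertensive dogs, unanesthetized. Test compound given orally once daily as a solid in a gelatin capsule. Blood pressure was taken at 1.5, 3, 6 and 24 h after each daily dose. Activity is the maximum change in mean blood pressure or heart rate over each daily session. Values are mean ± SE, with significance marked at p < 0.05.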

In test [8] the test system is Canis familiaris. Description: Antihypertensive activity in unanesthetized renal hypertensive dogs measured as mean Blood Pressure at 100 mg per kg dose after peroral administration on day 2. As to conditions: route oral. Type of test: functional, Canis lupus familiaris. The gist of the method: as §2
Test [9] deals with Canis familiaris. The experiment in a line: Antihypertensive activity in unanesthetized renal hypertensive dogs measured as mean Blood Pressure at 100 mg per kg dose after peroral administration on day 2 (p<0.05). Type of test: functional, Canis lupus familiaris. Particulars: route oral. In outline: as §2
The subject of test [10] is Canis familiaris. Description: Antihypertensive activity in unanesthetized renal hypertensive dogs measured as Heart Rate (HR) (beats/min) at 100 mg per kg dose after peroral administration on day 2 (p<0.05). Type of test: functional, Canis lupus familiaris. As to conditions: route oral. The gist of the method:
as §2

Test [11] relates to Canis familiaris. The experiment in a line: Antihypertensive activity in unanesthetized renal hypertensive dogs measured as Heart Rate (HR) (beats/min) at 100 mg per kg dose after peroral administration on day1. Type of test: functional, Canis lupus familiaris. As to conditions: route oral. In outline: as §2

Each structure is given as a SMILES string. The source made the active and inactive calls. No cut-off for these calls is given here.

`Cc1cccc(CN(C)c2ccc(C(=O)O)nc2)c1` returned a BP in [1] above 20 mmHg.

In [2], `O=C(O)c1ccc(NCCCc2ccccc2)cn1` had a BP above 40 mmHg.

Turning to `O=C(O)c1ccc(NCc2ccc(Cl)cc2)cn1`, in test [2], the BP is given as above 40 mmHg.

In test [1], `O=C(O)c1ccc(NCc2ccc(Cl)c(Cl)c2)cn1` displayed a BP below 20 mmHg. In test [2], `O=C(O)c1ccc(N(Cc2cccc(Cl)c2)Cc2cccc(Cl)c2)cn1` had a BP above 20 mmHg. Same read-out and setting: the result for `O=C(O)c1ccc(NCc2cccc(C(F)(F)F)c2)cn1` reads above 60 mmHg. In the case of `CCNC(=O)c1ccc(NCc2ccc(F)cc2)cn1`, the BP result in test [3] was “inactive”. Compound `CN(Cc1ccccc1)c1ccc(C(=O)O)nc1` registered a BP in test [1] above 40 mmHg. Still for that read-out and setting: to `NC(=O)c1ccc(NCc2ccc(F)cc2)cn1` belongs above 40 mmHg; to `O=C(O)c1ccc(NCCc2ccccc2)cn1`, above 20 mmHg; to `CN(Cc1cccc(F)c1)c1ccc(C(=O)O)nc1`, above 20 mmHg.

The compound `Cc1nc(C(=O)O)ccc1N(C)Cc1cccc(Cl)c1` displayed a BP in test [2] above 20 mmHg.

Consider `O=C(O)c1ccc(NCc2cccc(Oc3ccccc3)c2)cn1`, for which the BP in [1] is above 20 mmHg. `O=C(O)c1ccc(Nc2ccccc2)cn1`: in [3], the BP entry is “inactive”. For the compound `O=C(O)c1ccc(NCc2ccccn2)cn1`, in [1], the BP is given as above 20 mmHg. The same measure, in the same setting: the result for `OCc1ccc(NCc2ccc(F)cc2)cn1` reads above 80 mmHg.

Compound `CCCCNc1ccc(C(=O)OC)nc1` registered a BP in [4] below 20 mmHg. With `N#Cc1ccc(NCc2ccc(F)cc2)cn1`, the BP result in test [3] was “inactive”.

In turn, `Cc1nc(C(=O)O)ccc1NCc1cccc(Cl)c1` returned a BP in [1] above 20 mmHg. In test [1], `NC(=O)c1ccc(CNc2ccc(C(=O)O)nc2)cc1` registered a BP below 20 mmHg.

Take `Cc1cccc(CNc2ccc(C(=O)O)nc2)c1`: the BP in test [1] is given as above 20 mmHg. On the same count and under the same terms, the result for `Fc1ccc(CNc2ccc(C3N=NN=N3)nc2)cc1` reads above 60 mmHg. `COc1cccc(CNc2ccc(C(=O)O)nc2)c1` registered a BP in test [1] above 20 mmHg. Turning to `OCc1ccc(NCc2cccc(Cl)c2)cn1`, the BP in test [1] is above 40 mmHg. As for `CCC(=O)Nc1ccc(C(=O)O)nc1`, the BP entry in test [5] is “inactive”. With `CN(Cc1cccc(Cl)c1)c1ccc(C(=O)O)nc1`, the BP in test [6] was above 40 mmHg; in [2] it was above 80 mmHg; in test [1] it was above 80 mmHg. Further, the MBP in test [7] is listed as -21; in test [8], -25. `COC(=O)c1ccc(NCc2ccc(F)cc2)cn1` showed a BP in [1] above 60 mmHg. For `CN(C)C(=O)c1ccc(NCc2ccc(F)cc2)cn1`, the MBP in test [9] is on record as -67. This compound gave an HR in test [10] of 112. In test [11], the “Maximum change in heart rate” value was determined as 20. The compound also showed a BP in test [1] above 60 mmHg. In test [1], `O=C(O)c1ccc(NCc2cccc(Br)c2)cn1` displayed a BP above 20 mmHg. Turning to `COc1cc(CNc2ccc(C(=O)O)nc2)cc(OC)c1OC`, the BP in test [1] is listed as below 20 mmHg. Compound `CCC(=O)N(Cc1cccc(Cl)c1)c1ccc(C(=O)O)nc1` came in with a BP in test [2] below 20 mmHg.
